# Experiments:
# Pseudomonas aeruginosa = test: Antimicrobial activity against Pseudomonas aeruginosa at 200 ug after 24 hrs by agar disc diffusion method; assay type: functional; settings: read-out: DIZ
# Escherichia coli = test: Antimicrobial activity against Escherichia coli at 200 ug after 24 hrs by agar disc diffusion method; assay type: functional; settings: read-out: DIZ
# Micrococcus luteus = test: Antimicrobial activity against Micrococcus luteus at 200 ug after 24 hrs by agar disc diffusion method; assay type: functional; settings: read-out: DIZ
# Bacillus subtilis [1] = test: Antimicrobial activity against Bacillus subtilis at 200 ug after 24 hrs by agar disc diffusion method; assay type: functional; settings: read-out: DIZ
# Dihydrofolate reductase = target: T1, Dihydrofolate reductase (Bos taurus, UniProt P00376); test: Inhibition of bovine DHFR after 2 mins by spectrophotometry
# T1 sequence (P00376 whole entry): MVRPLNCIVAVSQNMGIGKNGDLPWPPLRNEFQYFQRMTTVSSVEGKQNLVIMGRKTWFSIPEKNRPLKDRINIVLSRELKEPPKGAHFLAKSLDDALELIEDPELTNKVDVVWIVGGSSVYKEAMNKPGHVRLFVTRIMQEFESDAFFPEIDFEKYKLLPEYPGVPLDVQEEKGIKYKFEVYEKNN
# Staphylococcus aureus = test: Antimicrobial activity against Staphylococcus aureus at 200 ug after 24 hrs by agar disc diffusion method; assay type: functional; settings: read-out: DIZ
# Bacillus subtilis [2] = test: Antimicrobial activity against Bacillus subtilis after 24 hrs by micro-dilution susceptibility method; assay type: functional
# Method in brief: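 Broth microdilution in Müller-Hinton broth against S. aureus IFO 3060, B. subtilis IFO 3007, E. coli IFO 3301 and P. aeruginosa IFO 3448. These are the same standard strains used in the disc-diffusion primary screen. Compounds were solubilized in DMSO. MIC recorded as the minimal inhibitory concentration.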
# T47D = test: Cytotoxicity against human T47D cells at 10 uM after 48 hrs by coulter counter analysis; assay type: functional; settings: read-out: GI
# Hs-578T = test: Cytotoxicity against human Hs578T cells at 10 uM after 48 hrs by coulter counter analysis; assay type: functional; settings: read-out: GI
# MCF7 = test: Cytotoxicity against human MCF7 cells at 10 uM after 48 hrs by coulter counter analysis; assay type: functional; settings: MCF7, 48 h, read-out: GI
# MDA-MB-231 = test: Cytotoxicity against human MDA-MB-231 cells at 10 uM after 48 hrs by coulter counter analysis; assay type: functional; settings: MDA-MB-231, 48 h, read-out: GI
# PC-3 = test: Cytotoxicity against human PC3 cells at 10 uM after 48 hrs by coulter counter analysis; assay type: functional; settings: PC-3, 48 h, read-out: GI
# UO-31 = test: Cytotoxicity against human UO31 cells at 10 uM after 48 hrs by coulter counter analysis; assay type: functional; settings: UO-31, 48 h, read-out: GI
# RXF 393 = test: Cytotoxicity against human RXF393 cells at 10 uM after 48 hrs by coulter counter analysis; assay type: functional; settings: RXF 393, 48 h, read-out: GI
# SN12C = test: Cytotoxicity against human SN12C cells at 10 uM after 48 hrs by coulter counter analysis; assay type: functional; settings: read-out: GI
# A498 = test: Cytotoxicity against human A498 cells at 10 uM after 48 hrs by coulter counter analysis; assay type: functional; settings: A498, 48 h, read-out: GI
# CAKI-1 = test: Cytotoxicity against human Caki1 cells at 10 uM after 48 hrs by coulter counter analysis; assay type: functional; settings: CAKI-1, 48 h, read-out: GI
# [3] = Cytotoxicity against human NCI-ADR-RES cells at 10 uM after 48 hrs by coulter counter analysis; assay type: functional; settings: read-out: GI
# OVCAR-4 = test: Cytotoxicity against human OVCAR4 cells at 10 uM after 48 hrs by coulter counter analysis; assay type: functional; settings: OVCAR-4, 48 h, read-out: GI
# UACC-62 = test: Cytotoxicity against human UACC62 cells at 10 uM after 48 hrs by coulter counter analysis; assay type: functional; settings: UACC-62, 48 h, read-out: GI
# IGROV-1 = test: Cytotoxicity against human IGROV1 cells at 10 uM after 48 hrs by coulter counter analysis; assay type: functional; settings: IGROV-1, 48 h, read-out: GI
# SK-MEL-5 = test: Cytotoxicity against human SK-MEL-5 cells at 10 uM after 48 hrs by coulter counter analysis; assay type: functional; settings: SK-MEL-5, 48 h, read-out: GI
# Malme-3M = test: Cytotoxicity against human MALME-3M cells at 10 uM after 48 hrs by coulter counter analysis; assay type: functional; settings: read-out: GI
# MDA-MB-435 = test: Cytotoxicity against human MDA-MB-435 cells at 10 uM after 48 hrs by coulter counter analysis; assay type: functional; settings: MDA-MB-435, 48 h, read-out: GI
# SNB-75 = test: Cytotoxicity against human SNB75 cells at 10 uM after 48 hrs by coulter counter analysis; assay type: functional; settings: SNB-75, 48 h, read-out: GI
# LOX IMVI = test: Cytotoxicity against human LOXIMVI cells at 10 uM after 48 hrs by coulter counter analysis; assay type: functional; settings: read-out: GI
# SNB-19 = test: Cytotoxicity against human SNB19 cells at 10 uM after 48 hrs by coulter counter analysis; assay type: functional; settings: SNB-19, 48 h, read-out: GI
# NCI-H522 = test: Cytotoxicity against human NCI-H522 cells at 10 uM after 48 hrs by coulter counter analysis; assay type: functional; settings: NCI-H522, 48 h, read-out: GI
# SF-295 = test: Cytotoxicity against human SF295 cells at 10 uM after 48 hrs by coulter counter analysis; assay type: functional; settings: SF-295, 48 h, read-out: GI
# NCI-H23 = test: Cytotoxicity against human NCI-H23 cells at 10 uM after 48 hrs by coulter counter analysis; assay type: functional; settings: NCI-H23, 48 h, read-out: GI
# [4] = Cytotoxicity against human EKVX cells at 10 uM after 48 hrs by coulter counter analysis; assay type: functional; settings: read-out: GI
# NCI-H226 = test: Cytotoxicity against human NCI-H226 cells at 10 uM after 48 hrs by coulter counter analysis; assay type: functional; settings: NCI-H226, 48 h, read-out: GI
# A549 = test: Cytotoxicity against human A549/ATCC cells at 10 uM after 48 hrs by coulter counter analysis; assay type: functional; settings: A549, 48 h, read-out: GI
# RPMI-8226 = test: Cytotoxicity against human RPMI8226 cells at 10 uM after 48 hrs by coulter counter analysis; assay type: functional; settings: RPMI-8226, 48 h, read-out: GI
# SR = test: Cytotoxicity against human SR cells at 10 uM after 48 hrs by coulter counter analysis; assay type: functional; settings: read-out: GI
# MOLT-4 = test: Cytotoxicity against human MOLT4 cells at 10 uM after 48 hrs by coulter counter analysis; assay type: functional; settings: MOLT-4, 48 h, read-out: GI
# CCRF-CEM = test: Cytotoxicity against human CCRF-CEM cells at 10 uM after 48 hrs by coulter counter analysis; assay type: functional; settings: read-out: GI
# HL-60(TB) = test: Cytotoxicity against human HL-60(TB) cells at 10 uM after 48 hrs by coulter counter analysis; assay type: functional; settings: HL-60, 48 h, read-out: GI
smiles,measurement,setting,value
CCOC(=O)c1nc(N)sc1Sc1nc2cc(OC)c(OC)cc2c(=O)n1-c1ccccc1,zone of inhibition at 200 µg/disc,Pseudomonas aeruginosa,8 mm
same,zone of inhibition at 200 µg/disc,Escherichia coli,8 mm
same,zone of inhibition at 200 µg/disc,Micrococcus luteus,8 mm
same,zone of inhibition at 200 µg/disc,Bacillus subtilis [1],8 mm
same,IC50,Dihydrofolate reductase,0.3 µM
same,zone of inhibition at 200 µg/disc,Staphylococcus aureus,8 mm
O=C(O)c1ccc([N+](=O)[O-])cc1Sc1nc2ccc(Cl)cc2c(=O)n1-c1ccccc1,MIC,Bacillus subtilis [2],4 µg/mL
same,zone of inhibition at 200 µg/disc,Pseudomonas aeruginosa,8 mm
same,zone of inhibition at 200 µg/disc,Escherichia coli,8 mm
same,zone of inhibition at 200 µg/disc,Micrococcus luteus,8 mm
same,zone of inhibition at 200 µg/disc,Bacillus subtilis [1],20 mm
same,IC50,Dihydrofolate reductase,10 µM
same,zone of inhibition at 200 µg/disc,Staphylococcus aureus,14 mm
Cc1ccc2nc(Sc3cnc(N)s3)n(Cc3ccccc3)c(=O)c2c1,inhibition of growth at 10 µM,T47D,< 10%
same,inhibition of growth at 10 µM,Hs-578T,< 10%
same,inhibition of growth at 10 µM,MCF7,10.8%
same,inhibition of growth at 10 µM,MDA-MB-231,15.2%
same,inhibition of growth at 10 µM,PC-3,22.6%
same,inhibition of growth at 10 µM,UO-31,29.4%
same,inhibition of growth at 10 µM,RXF 393,< 10%
same,inhibition of growth at 10 µM,SN12C,< 10%
same,inhibition of growth at 10 µM,A498,< 10%
same,inhibition of growth at 10 µM,CAKI-1,30.3%
same,inhibition of growth at 10 µM,[3],< 10%
same,inhibition of growth at 10 µM,OVCAR-4,< 10%
same,inhibition of growth at 10 µM,UACC-62,12.2%
same,inhibition of growth at 10 µM,IGROV-1,21.8%
same,inhibition of growth at 10 µM,SK-MEL-5,< 10%
same,inhibition of growth at 10 µM,Malme-3M,12.3%
same,inhibition of growth at 10 µM,MDA-MB-435,< 10%
same,inhibition of growth at 10 µM,SNB-75,20.4%
same,inhibition of growth at 10 µM,LOX IMVI,10.4%
same,inhibition of growth at 10 µM,SNB-19,< 10%
same,inhibition of growth at 10 µM,NCI-H522,< 10%
same,inhibition of growth at 10 µM,SF-295,17.3%
same,inhibition of growth at 10 µM,NCI-H23,< 10%
same,inhibition of growth at 10 µM,[4],25.9%
same,inhibition of growth at 10 µM,NCI-H226,19.9%
same,inhibition of growth at 10 µM,A549,< 10%
same,inhibition of growth at 10 µM,RPMI-8226,16.8%
same,inhibition of growth at 10 µM,SR,< 10%
same,inhibition of growth at 10 µM,MOLT-4,< 10%
same,inhibition of growth at 10 µM,CCRF-CEM,< 10%
same,inhibition of growth at 10 µM,HL-60(TB),< 10%
same,zone of inhibition at 200 µg/disc,Pseudomonas aeruginosa,8 mm
same,zone of inhibition at 200 µg/disc,Escherichia coli,8 mm
same,zone of inhibition at 200 µg/disc,Micrococcus luteus,8 mm
same,zone of inhibition at 200 µg/disc,Bacillus subtilis [1],8 mm
same,IC50,Dihydrofolate reductase,1 µM
same,zone of inhibition at 200 µg/disc,Staphylococcus aureus,8 mm
Cc1ccc2nc(Sc3cc([N+](=O)[O-])ccc3C(=O)O)n(Cc3ccccc3)c(=O)c2c1,zone of inhibition at 200 µg/disc,Pseudomonas aeruginosa,8 mm
same,zone of inhibition at 200 µg/disc,Escherichia coli,8 mm
same,zone of inhibition at 200 µg/disc,Micrococcus luteus,8 mm
same,zone of inhibition at 200 µg/disc,Bacillus subtilis [1],8 mm
same,IC50,Dihydrofolate reductase,12 µM
same,zone of inhibition at 200 µg/disc,Staphylococcus aureus,8 mm
CCOC(=O)c1nc(N)sc1Sc1nc2cc(OC)c(OC)cc2c(=O)n1Cc1ccccc1,zone of inhibition at 200 µg/disc,Pseudomonas aeruginosa,8 mm
same,zone of inhibition at 200 µg/disc,Escherichia coli,8 mm
same,zone of inhibition at 200 µg/disc,Micrococcus luteus,8 mm
same,zone of inhibition at 200 µg/disc,Bacillus subtilis [1],20 mm
same,IC50,Dihydrofolate reductase,2 µM
same,zone of inhibition at 200 µg/disc,Staphylococcus aureus,18 mm
O=C(O)c1ccc([N+](=O)[O-])cc1Sc1nc2ccc(Cl)cc2c(=O)n1Cc1ccccc1,zone of inhibition at 200 µg/disc,Pseudomonas aeruginosa,8 mm
same,zone of inhibition at 200 µg/disc,Escherichia coli,8 mm
same,zone of inhibition at 200 µg/disc,Micrococcus luteus,8 mm
same,zone of inhibition at 200 µg/disc,Bacillus subtilis [1],15 mm
same,IC50,Dihydrofolate reductase,8 µM
same,zone of inhibition at 200 µg/disc,Staphylococcus aureus,8 mm

# Source: ChEMBL document CHEMBL2375290, “Nonclassical antifolates, part 3: synthesis, biological evaluation and molecular modeling study of some new 2-heteroarylthio-quinazolin-4-ones” (Eur J Med Chem, 2013)
